As a reminder, the Papp is the rate of passage across a membrane or cell layer, normalised by area and donor concentration. Usually efflux ratio stands for a quotient of directional permeabilities that is used to spot active efflux. What is called logD is lipophilicity at a set pH, counting ionised and neutral species. For orientation: fraction unbound means free concentration divided by total concentration. As a reminder, the Ki is the dissociation constant of the complex between target and ligand, obtained from inhibition or displacement. By IC50 is commonly meant the midpoint of a concentration-inhibition curve.

The results in this text go back to ChEMBL document CHEMBL2429711, “[(11)C]MK-4232: The First Positron Emission Tomography Tracer for the Calcitonin Gene-Related Peptide Receptor” (ACS Med Chem Lett, 2013).

The test system of data set [1] is CGRP receptor (Macaca mulatta). Description: Ratio of drug uptake in iv dosed rhesus monkey cerebellum to drug uptake in iv dosed rhesus monkey white matter. As to conditions: in vivo.
The nature of data set [2]: Apparent passive permeability across pig LLC-PK1 cells. The data set is classed as ADME, cell-based, Sus scrofa. The method, boiled down: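 Permeability measured in control LLC-PK1 cells.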
The target in data set [3] is MDR1 (ABCB1) (Homo sapiens, UniProt P08183). Description: Efflux ratio of human MDR1-mediated drug transport from basolateral to apical side over apical to basolateral side in pig LLC cells expressing human MDR1 at 5 uM. It is filed as ADME, cell-based. The note with it: LLC-PK1. The method, boiled down:
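P-gp transport ratio BA/AB in LLC-MDR1 cells, test compound at 5 μM.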

A short description of data set [4]: Drug uptake in iv dosed rhesus monkey white matter after 80 mins. The note with it: in vivo. It is filed as ADME, organism-based, Macaca mulatta. A digest of the protocol:
(§1)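 Anesthetized rhesus monkeys given [11C]-tracer i.v.; PET specific uptake value (SUV) read in cerebellum or white matter at 80 min postdose.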

A short description of data set [5]: Lipophilicity, log D of the compound at pH 7.0 by HPLC analysis. The data set is classed as physicochemical. As to conditions: buffer. The method, boiled down:
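logD measured by HPLC at pH 7.0.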

Data set [6] in a line: Fraction unbound in monkey plasma by equillibrium dialysis method. The data set is classed as ADME, cell-free, Macaca mulatta. As to conditions: rhesus monkey. A digest of the protocol: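 Plasma unbound fraction by equilibrium dialysis.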
Data set [7] in a line: Drug uptake in iv dosed rhesus monkey cerebellum after 80 mins. The data set is classed as ADME, organism-based, Macaca mulatta. As to conditions: in vivo. A digest of the protocol:
as §1

Data set [8] has as its target T1, Calcitonin gene-related peptide type 1 receptor (Homo sapiens, UniProt O60894+Q16602). Description: Displacement of [125I]-hCGRP from human CGRP receptor expressed in HEK293 cells. The data set is classed as cell-based. The method, boiled down: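 Ki for inhibition of 125I-hCGRP binding; membranes from HEK293 cells stably expressing human CLR/RAMP1; replicate number given per value.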

A short description of data set [9]: Ratio of AUC in rhesus monkey CSF to AUC in rhesus monkey plasma. The data set is classed as ADME, Macaca mulatta. The method, boiled down:
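Cisterna magna-ported rhesus monkeys dosed; CSF AUC divided by plasma AUC.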

Data set [10] addresses Calcitonin gene-related peptide type 1 receptor (Homo sapiens) (UniProt Q16602). Description: Ratio of Bmax to Ki for human CGRP receptor expressed in HEK293 cells. It is filed as cell-based.
The species entered for data set [11] is Macaca mulatta. As to the kind of experiment: Binding affinity to rhesus monkey cerebellum CGRP receptor. The data set is classed as tissue-based.
Data set [12] deals with T1, Calcitonin gene-related peptide type 1 receptor. Description: Antagonist activity at CGRP receptor (unknown origin) by cell based cAMP assay in presence of human serum. It is filed as functional. A digest of the protocol:
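cAMP functional antagonism measured with 50% human serum added.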
(Changes in cAMP serve as a functional read-out for many G protein-coupled receptors.)

Data set [13] has the same target. As to the kind of experiment: Antagonist activity at CGRP receptor (unknown origin) by cell based cAMP assay. The data set is classed as functional.
Data set [14] is described as follows: Binding affinity to rhesus monkey CGRP receptor by radioligand binding assay. Also on record: species or system Macaca mulatta.
For data set [15], the target named is Calcitonin gene-related peptide type 1 receptor (Homo sapiens) (UniProt Q16602). As to the kind of experiment: Ratio of IC50 for CGRP receptor (unknown origin) to IC50 for CGRP receptor (unknown origin) in presence of human serum.
Chain of Calcitonin gene-related peptide type 1 receptor (Homo sapiens) (Q16602 whole entry): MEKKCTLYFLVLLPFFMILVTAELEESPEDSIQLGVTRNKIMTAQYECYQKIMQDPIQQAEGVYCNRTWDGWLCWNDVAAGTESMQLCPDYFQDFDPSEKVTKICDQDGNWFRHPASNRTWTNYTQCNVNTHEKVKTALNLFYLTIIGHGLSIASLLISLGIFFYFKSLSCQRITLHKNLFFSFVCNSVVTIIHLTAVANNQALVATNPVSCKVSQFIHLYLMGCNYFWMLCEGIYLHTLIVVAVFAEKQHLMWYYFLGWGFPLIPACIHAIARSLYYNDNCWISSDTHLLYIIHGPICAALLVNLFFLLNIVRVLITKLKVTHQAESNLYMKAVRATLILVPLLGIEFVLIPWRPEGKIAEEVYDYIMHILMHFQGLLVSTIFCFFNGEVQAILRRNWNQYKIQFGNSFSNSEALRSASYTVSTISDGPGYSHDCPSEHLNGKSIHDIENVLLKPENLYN
Data set [16] in a line: Fraction unbound in rhesus monkey CSF. It is filed as ADME, Macaca mulatta, Cerebrospinal fluid.

Chain of MDR1 (ABCB1) (P08183 whole entry): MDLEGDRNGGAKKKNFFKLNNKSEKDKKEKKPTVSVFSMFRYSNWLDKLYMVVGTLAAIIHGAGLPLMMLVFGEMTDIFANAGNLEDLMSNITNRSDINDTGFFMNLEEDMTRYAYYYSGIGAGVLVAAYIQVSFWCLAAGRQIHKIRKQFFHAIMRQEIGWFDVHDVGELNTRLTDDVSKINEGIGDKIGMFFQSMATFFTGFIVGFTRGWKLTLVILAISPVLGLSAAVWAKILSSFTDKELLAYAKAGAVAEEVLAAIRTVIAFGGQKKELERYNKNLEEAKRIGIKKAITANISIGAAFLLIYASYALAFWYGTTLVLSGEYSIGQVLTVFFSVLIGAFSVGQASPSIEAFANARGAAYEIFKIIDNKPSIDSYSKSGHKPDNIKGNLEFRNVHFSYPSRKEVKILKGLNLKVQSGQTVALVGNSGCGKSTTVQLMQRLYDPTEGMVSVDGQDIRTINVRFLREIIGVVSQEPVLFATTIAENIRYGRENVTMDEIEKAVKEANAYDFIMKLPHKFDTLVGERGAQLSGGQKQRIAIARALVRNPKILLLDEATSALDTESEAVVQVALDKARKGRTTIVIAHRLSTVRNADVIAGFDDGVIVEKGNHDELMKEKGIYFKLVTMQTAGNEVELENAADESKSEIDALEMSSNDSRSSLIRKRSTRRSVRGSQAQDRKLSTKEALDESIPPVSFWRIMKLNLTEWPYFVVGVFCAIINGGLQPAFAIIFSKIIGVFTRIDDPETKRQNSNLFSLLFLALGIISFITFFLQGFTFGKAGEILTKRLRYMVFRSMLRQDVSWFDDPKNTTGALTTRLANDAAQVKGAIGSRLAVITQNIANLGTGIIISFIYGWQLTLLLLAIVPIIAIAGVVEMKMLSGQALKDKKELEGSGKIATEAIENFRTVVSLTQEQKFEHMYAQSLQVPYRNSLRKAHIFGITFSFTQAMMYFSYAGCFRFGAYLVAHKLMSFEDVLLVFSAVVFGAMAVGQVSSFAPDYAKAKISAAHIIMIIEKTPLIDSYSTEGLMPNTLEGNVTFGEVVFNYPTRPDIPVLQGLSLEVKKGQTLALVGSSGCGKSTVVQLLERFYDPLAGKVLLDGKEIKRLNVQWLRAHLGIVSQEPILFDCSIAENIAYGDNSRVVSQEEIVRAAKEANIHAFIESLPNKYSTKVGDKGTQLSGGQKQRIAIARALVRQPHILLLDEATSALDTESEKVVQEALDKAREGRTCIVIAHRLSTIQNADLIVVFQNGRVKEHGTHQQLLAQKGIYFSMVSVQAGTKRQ
T1 sequence (Q16602 whole entry, one chain of several): as the sequence (Q16602 whole entry) above

Take `CN1C[C@@](C)(c2cc(F)cc(F)c2)N(CCCc2cnc3c(c2)C[C@@]2(C3)C(=O)Nc3ncccc32)C(=O)C12CCCC2`: the Ratio in data set [1] stood at 1.7. In data set [2], the Papp worked out at 23 ×10⁻⁶ cm/s. Moreover, the efflux ratio at 5 µM in data set [3] worked out at 1.8. Besides, the SUV in [4] turned out to be 0.6; in data set [7] it was 1. In addition, the logD in data set [5] was 3.16. The compound further returned a fraction unbound in data set [6] of 0.061. The Ki in [8] stood at 0.045 nM.

`O=C(N[C@@H]1CC[C@@H](c2cccc(F)c2F)CN(CC(F)(F)F)C1=O)N1CCC(n2c(=O)[nH]c3ncccc32)CC1` [TELCAGEPANT]: the “Ratio AUC” value in [9] is given as 1.3%. Further, the efflux ratio at 5 µM in [3] worked out at 24. The compound also had an unbound share (fraction unbound) in data set [6] of 0.038.

For the compound `CC1(C)NC[C@@](C)(c2cc(F)cc(F)c2)N(CC(=O)Nc2ccc3c(c2)C[C@@]2(C3)C(=O)Nc3ncccc32)C1=O`, the efflux ratio at 5 µM in data set [3] came out at 20. Besides, the fraction unbound in data set [6] stood at 0.333. For the same compound, the Ki in [8] is 0.11 nM.

`C[C@@]1(c2cc(F)cc(F)c2)CNC2(CCCC2)C(=O)N1CC(=O)Nc1ccc2c(c1)C[C@@]1(C2)C(=O)Nc2ncccc21`: the “Ratio AUC” value in [9] is 6.61%. Moreover, in [3], the efflux ratio at 5 µM was determined as 9.3.

Turning to `CN1C[C@@](C)(c2cc(F)cc(F)c2)N(CCCc2ccc3c(c2)C[C@@]2(C3)C(=O)Nc3ncccc32)C(=O)C12CCCC2`, the Ratio in [1] stood at 1.3. Besides, the SUV in [4] stood at 0.6; in [7], 0.8. In data set [5], the logD was 4.33. The compound also yielded a fraction unbound in data set [6] of 0.002. In addition, the Ki in data set [8] stood at 0.5 nM.

`O=C(CN1C(=O)C2(CCCC2)NC[C@H]1c1cc(F)cc(F)c1)Nc1ccc2c(c1)C[C@@]1(C2)C(=O)Nc2ncccc21` [MK3207]: the “Ratio AUC” value in data set [9] is 2.9%. The apparent permeability coefficient (Papp) in data set [2] came out at 28 ×10⁻⁶ cm/s. Besides, the Ratio in data set [10] is above 1000. The efflux ratio at 5 µM in [3] came out at 25. Moreover, in data set [5], the logD was found to be 2.35. In [11], the Bmax came out at 24 nM.

For `CN1C[C@@](C)(c2cc(F)cc(F)c2)N(CC(=O)Nc2ccc3c(c2)C[C@@]2(C3)C(=O)Nc3ncccc32)C(=O)C12CCCC2`, the “Ratio AUC” value in data set [9] is 3.12%. The Ratio in [1] stood at 2. Moreover, the figures for the IC50 in [12] and in [13] were 0.39 nM and 0.097 nM, respectively. The Papp in [2] was 25 ×10⁻⁶ cm/s. Also, the efflux ratio at 5 µM in data set [3] was 1.7. Also, the SUV in data set [4] is 0.9; in data set [7], 1.7. In addition, in [5], the logD is 3.39. Also, in [6], the fraction unbound is 0.043. In addition, the figures for the Ki in data set [14] and in [8] were 0.033 nM and 0.046 nM, respectively. Moreover, the Ratio IC50 in data set [15] was 4.

For `CN1C[C@@](C)(c2cc(F)cc(F)c2)N(C/C=C/c2cnc3c(c2)C[C@@]2(C3)C(=O)Nc3ncccc32)C(=O)C12CCCC2`, in data set [1], the Ratio stood at 1.7. Besides, the Papp in data set [2] stood at 21 ×10⁻⁶ cm/s. In addition, the efflux ratio at 5 µM in data set [3] was found to be 2. Besides, the SUV in [4] is on record as 0.7; in data set [7], 1.2. This compound also returned a logD in [5] of 3.36. In addition, the fraction unbound in data set [6] stood at 0.051. The Ki in [8] is 0.021 nM.

For `CN1C[C@@H](c2cc(F)cc(F)c2)N(CC(=O)Nc2ccc3c(c2)C[C@@]2(C3)C(=O)Nc3ncccc32)C(=O)C1(C)C`, the Papp in [2] is 27 ×10⁻⁶ cm/s. Also, the SUV in [4] turned out to be 0.5; in data set [7], 0.7. This compound returned a fraction unbound in [6] of 0.205. In [8], the Ki was 0.022 nM.

On to `CN1C[C@@](C)(c2cc(F)cc(F)c2)N(CC#Cc2cnc3c(c2)C[C@@]2(C3)C(=O)Nc3ncccc32)C(=O)C12CCCC2`, for which the “Ratio AUC” value in data set [9] turned out to be 2.64%. In data set [1], the Ratio was determined as 1.9. The apparent permeability coefficient (Papp) in data set [2] is 17 ×10⁻⁶ cm/s. Moreover, the efflux ratio at 5 µM in [3] worked out at 1.5. Also, the SUV in data set [4] is reported as 0.7; in data set [7], 1.3. Also, the logD in data set [5] was found to be 3.41. Also, in [6], the fraction unbound came to 0.031. Besides, in data set [8], the Ki was 0.019 nM.

Regarding `CN1C[C@@](C)(c2cc(F)cc(F)c2)N(CC#Cc2ccc3c(c2)C[C@@]2(C3)C(=O)Nc3ncccc32)C(=O)C12CCCC2`, the “Ratio AUC” value in data set [9] worked out at 0.99%. Besides, the Ratio in data set [1] stood at 1.6. The figures for the SUV in data set [4] and in [7] were 0.7 and 1.1, respectively. For the same compound, the logD in [5] came to 4.11. Besides, in data set [6], the fraction unbound worked out at 0.008. The Ki in data set [8] amounted to 0.11 nM.

For the compound `CC1(C)NC[C@@H](c2cc(F)cc(F)c2)N(CC(=O)Nc2ccc3c(c2)C[C@@]2(C3)C(=O)Nc3ncccc32)C1=O`, in data set [9], the “Ratio AUC” value is reported as 4.35%. The fraction unbound was found to be 0.1 in data set [16] and 0.429 in data set [6]. Besides, the efflux ratio at 5 µM in data set [3] worked out at 33. Besides, the Ki in data set [8] was 0.034 nM.

On to `CN1C[C@@](C)(c2cc(F)cc(F)c2)N(CC(=O)Nc2ccc3c(c2)C[C@@]2(C3)C(=O)Nc3ncccc32)C(=O)C1(C)C`, for which the “Ratio AUC” value in [9] amounted to 4.79%. Besides, in [1], the Ratio is 1.7. For the same compound, the Papp in data set [2] worked out at 29 ×10⁻⁶ cm/s. The figures for the fraction unbound in data set [16] and in [6] were 0.4 and 0.117, respectively. Further, in [3], the efflux ratio at 5 µM was determined as 2.8. For the same compound, the SUV in [4] was 0.7; in data set [7] it was 1.2. The Ki in data set [8] amounted to 0.056 nM.

On to `CN1C[C@@](C)(c2cc(F)cc(F)c2)N(C/C=C/c2ccc3c(c2)C[C@@]2(C3)C(=O)Nc3ncccc32)C(=O)C12CCCC2`, for which, in data set [9], the “Ratio AUC” value turned out to be 0.53%. Further, the Ratio in data set [1] turned out to be 1.4. For the same compound, the SUV in [4] was determined as 0.7; in data set [7], 1. The same compound showed a logD in data set [5] of 4.15. Further, the fraction unbound in data set [6] turned out to be 0.002. In addition, the Ki in data set [8] came out at 0.094 nM.

In the case of `CN1C[C@@](C)(c2cc(F)cc(F)c2)N(CC(=O)Nc2cnc3c(c2)C[C@@]2(C3)C(=O)Nc3ncccc32)C(=O)C12CCCC2`, the efflux ratio at 5 µM in data set [3] stood at 14. In addition, the Ki in [8] came out at 0.017 nM.
